Results: ChEMBL document CHEMBL1155603, “Stilbene glycoside sulfates from Polygonum cuspidatum” (J Nat Prod, 2000)
The source made the active and inactive calls. The calls are words filed in the database; no cut-off is given here.

Columns and labels:
[1] = test system: Candida albicans; experiment: Antifungal activity against Candida albicans; assay type: functional, organism-based
Outline: (§1)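 In vitro susceptibility test on yeasts, run by the National Committee for Clinical and Laboratory Standards procedure.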

[2] = test system: Cryptococcus neoformans; experiment: Antifungal activity against Cryptococcus neoformans; assay type: functional, organism-based; outline: as §1
[3] = test system: Candida parapsilosis; experiment: Antifungal activity against Candida parapsilosis; assay type: functional, organism-based; outline: as §1
[4] = test system: Candida tropicalis; experiment: Antifungal activity against Candida tropicalis; assay type: functional, organism-based; outline: as §1
[5] = test system: Sporothrix schenckii; experiment: Antifungal activity against Sporothrix schenckii; assay type: functional, organism-based
[6] = test system: Aspergillus fumigatus; experiment: Antifungal activity against Aspergillus fumigatus; assay type: functional, organism-based
[7] = test system: Trichophyton rubrum; experiment: Antifungal activity against Trichophyton rubrum; assay type: functional, organism-based
[8] = test system: Fonsecaea pedrosoi; experiment: Antifungal activity against Fonsecaea pedrosoi; assay type: functional, organism-based
[9] = test system: A549; experiment: Cytotoxicity against human A549 cells after 96 hrs by MTT assay; assay type: functional, cell-based; conditions: A549, 96 h

Structure (SMILES)	Activity [1]	Activity [2]	Activity [3]	Activity [4]	Activity [5]	Activity [6]	Activity [7]	Activity [8]	IC50 [9]
O=S(=O)(O)Oc1ccc(/C=C/c2cc(O)cc(O[C@@H]3O[C@H](CO)[C@@H](O)[C@H](O)[C@H]3O)c2)cc1	inactive	inactive	inactive	inactive	inactive	inactive	inactive	inactive	
O=S(=O)(O)Oc1cc(/C=C/c2ccc(O)cc2)cc(O[C@@H]2O[C@H](CO)[C@@H](O)[C@H](O)[C@H]2O)c1	inactive	inactive	inactive	inactive	inactive	inactive	inactive	inactive	
O=S(=O)(O)OC[C@H]1O[C@@H](Oc2cc(O)cc(/C=C/c3ccc(O)cc3)c2)[C@H](O)[C@@H](O)[C@@H]1O	inactive	inactive	inactive	inactive	inactive	inactive	inactive	inactive	
O=S(=O)(O)O[C@H]1[C@H](Oc2cc(O)cc(/C=C/c3ccc(O)cc3)c2)O[C@H](CO)[C@@H](O)[C@@H]1O	inactive	inactive	inactive	inactive	inactive	inactive	inactive	inactive	
O=S(=O)(O)O[C@H]1[C@H](O)[C@@H](O)[C@H](Oc2cc(O)cc(/C=C\c3ccc(O)cc3)c2)O[C@@H]1CO	inactive	inactive	inactive	inactive	inactive	inactive	inactive	inactive	
O=S(=O)(O)Oc1cc(/C=C\c2ccc(O)cc2)cc(O[C@@H]2O[C@H](CO)[C@@H](O)[C@H](O)[C@H]2O)c1	inactive	inactive	inactive	inactive	inactive	inactive	inactive	inactive	
O=S(=O)([O-])O[C@H]1[C@H](O)[C@@H](O)[C@H](Oc2cc(O)cc(/C=C/c3ccc(O)cc3)c2)O[C@@H]1CO.[K+]	inactive	inactive	inactive	inactive	inactive	inactive	inactive	inactive	80 µg/mL
O=S(=O)(O)OC[C@H]1O[C@@H](Oc2cc(O)cc(/C=C\c3ccc(O)cc3)c2)[C@H](O)[C@@H](O)[C@@H]1O	inactive	inactive	inactive	inactive	inactive	inactive	inactive	inactive	
O=S(=O)(O)O[C@H]1[C@H](Oc2cc(O)cc(/C=C\c3ccc(O)cc3)c2)O[C@H](CO)[C@@H](O)[C@@H]1O	inactive	inactive	inactive	inactive	inactive	inactive	inactive	inactive	
